This is one part of a sample in which hits are shown more often than they occur.
HCT116 PTEN-null = suppresses growth of cells with PTEN deletion; HCT116 PTEN-null viability, CellTiter-Glo, 60 h; active compounds read low; viability, % at 10 µM; actives 1.2% (n = 140,000); AID 827;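 active = viability at or below a set limit, 4 SD under the median of all tested compounds, cut at about 3.7% in these data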;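 also: PTEN knockout HCT116 line with beta catenin targeted HCT116 as companion control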
HUVEC inhibit = human endothelial cell proliferation inhibition; HUVEC proliferation, CellTiter-Glo luminescence, 72 h; active compounds read low; viability, % at 10 µM (by protocol); actives 1.1% (n = 86,000); AID 648;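 active = viability at or below 30%; inactive = viability above 30%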
Fibroblast inh = blocks proliferation of human lung fibroblasts | viability, % at 10 µM | LL 47 human lung fibroblast viability, ATP luminescence; active compounds read low | actives 1.1% (n = 85,000);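 active = viability at or below 50% in the single dose screen; inactive = viability above 50%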;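 also: compound exposure lasted 72 h before the ATP readout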
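Test system: LL 47 human lung fibroblasts / Quantity: 1,150 cells in each well / Medium: IMEM growth medium with 15% fetal bovine serum / Incubation: 72 h compound exposure at 37 °C after overnight plating / Detection: CellTiter-Glo luminescence measuring cellular ATP / Read-out: % viability versus median cells-only luminescence / Benchmarks: cell-only wells, no compound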
HCT116 bCat-KO = beta-catenin-lacking colon tumor cell growth suppression; viability, % at 10 µM; actives 1.5% (n = 140,000); AID 818; HCT116 beta-catenin knockout viability, CellTiter-Glo, 60 h; active compounds read low;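 active = viability at or under a set limit, the compound median less 4 SD, cut at about 6% in these data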
H69AR inhibit = growth inhibitors of human H69AR lung tumor cells; AID 598; actives 6% (n = 85,000); viability, % at 10 µM; H69AR lung tumor viability, ATP luminescence, 72 h; active compounds read low;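 active = viability at or below 40%; inactive = viability above 40%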;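 also: multidrug resistant small cell line overexpressing MRP-1 efflux transporter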
A number is an active result; - = inactive; . = no result shown.

SMILES	HCT116 PTEN-null	HUVEC inhibit	Fibroblast inh	HCT116 bCat-KO	H69AR inhibit
O=C(Nc1ccc(Cl)cn1)c1ccc(-c2cc(Cl)ccc2Cl)o1	-	.	.	3.1	.
CC(=O)N1CCCc2cc(S(=O)(=O)NC(C(=O)NCc3ccc(C)cc3)C(C)C)ccc21 (configuration not stated)	-	-	-	-	-
CCCCn1c(=N)n(CC(O)COc2ccc(C)cc2)c2ccccc21 (configuration not stated)	1.7	-	-	2.0	7.4
CCOc1ccccc1NC(=O)CN(c1cc(C)cc(C)c1)S(=O)(=O)c1c(C)noc1C	-	-	-	-	-
O=C(COc1ccccc1)Nc1nc2ccccc2[nH]1	-	-	-	-	-
NC(=O)C(c1ccc(Cl)cc1)c1ccc(Sc2ccc(Cl)cc2)nn1 (configuration not stated)	-	-	-	-	-
O=c1[nH]c(=O)n(Cc2ccco2)c2c1C(C(F)(F)F)(C(F)(F)F)N=C(C1CCCCC1)N2	-	-	-	-	-
Cc1nn(-c2ccccn2)c2c1-c1nc(N3CCOCC3)ncc1CC2	-	-	-	-	10
COc1cc(C2Nc3ccc4ncccc4c3C3=C2C(=O)CCC3)cc(OC)c1O (configuration not stated)	-	-	-	-	27
Cc1cc(NC(=O)CSc2nc3c(c(=O)n2-c2ccc(Br)cc2)SCC3)no1	-	-	49.1	-	19.8
Cc1cc(C)c2nc(NNC(=O)c3ccc(S(=O)(=O)N4CCCC(C)C4)cc3)sc2c1 (configuration not stated)	-	.	.	4.0	.
O=C(NC(NC(=S)Nc1ccccc1Cl)C(Cl)(Cl)Cl)c1cccc(Cl)c1 (configuration not stated)	2.7	.	.	5.6	.
O=C(COC(=O)c1cc(-c2ccc(Cl)s2)nc2ccccc12)NCc1ccco1	-	-	-	-	27
Cc1sc2nc(SCC(=O)NCc3ccco3)n(-c3ccccc3)c(=O)c2c1C	-	-	-	-	-
Cc1cc2nc(SCC(=O)Nc3nonc3C)c3c(c2cc1C)CCCC3	-	-	-	-	-
Cc1oc2c(C)c3oc(=O)c4c(c3cc2c1C)CCC4	-	-	-	-	-
CCN1CCN(c2cc(C)c3cc(NC(=O)c4cncc(Br)c4)ccc3n2)CC1	1.2	23	-	1.0	-
c1ccc(CCNc2ncnc3scc(C4COc5ccccc5O4)c23)cc1 (configuration not stated)	-	-	-	-	28
Cc1ccc2c(c1)cc(CN(Cc1ccccc1)C(=O)N(C)C)c1nnnn12	.	-	-	.	-
Cc1ccc(CCNC(=O)C2CCCN(c3nc4ccccc4o3)C2)cc1 (configuration not stated)	-	-	-	-	-
Cc1cc(C)n(-c2nc(NCCC(C)C)c3c4c(sc3n2)COC(C)(C)C4)n1	-	13	-	3.6	1.6
Cn1c(O)c(C(C#N)=C2N=c3ccccc3=N2)c2ccccc21	-	-	-	-	14
COc1ccc(CN2CCn3ncc(C(=O)Nc4cc(C)cc(C)c4)c3C2=O)cc1	-	10	-	-	-
CCN(CC)S(=O)(=O)c1ccc(S(=O)(=O)Nc2ccc3c(c2)oc2ccccc23)cc1	-	-	-	-	33
CC(C)c1ccc(N2C(=O)CC(Sc3ncn[nH]3)C2=O)cc1 (configuration not stated)	-	-	-	-	-
SMILES	HCT116 PTEN-null	HUVEC inhibit	Fibroblast inh	HCT116 bCat-KO	H69AR inhibit
CN1CCN(C(=O)CCCOc2ccc(Cl)cc2Cl)CC1	-	.	.	-	.
O=C(NCc1ccco1)c1cc2n(n1)C(C(F)(F)F)CC(c1ccc(Br)cc1)N2 (configuration not stated)	-	-	-	-	-
O=C(c1ccco1)N1CCN(C(=O)c2cc(-c3ccncc3)nc3ccc(Br)cc23)CC1	.	-	-	.	38.6
O=C(/C=C/c1ccccc1)NC(NC(=S)Nc1cccc(Cl)c1)C(Cl)(Cl)Cl (configuration not stated)	2.9	.	.	-	.
O=C(Nc1nnc(-c2ccccc2)o1)c1nc2ccccc2s1	.	-	-	.	29
Cc1ccc(-c2nc(NCCN3CCOCC3)c3ccccc3n2)cc1	-	-	-	-	-
O=C(CCCn1c(=O)c2sccc2n(Cc2ccc(F)cc2)c1=O)NCc1ccco1	-	-	-	-	22
CCc1nnc2n1N=C(c1ccc(-c3cc(Cl)ccc3Cl)o1)CS2	1.7	-	-	1.4	8.5
CC1=C(C(=O)Nc2ccccc2)C(c2ccc(C)o2)n2c(s/c(=C\c3ccco3)c2=O)=N1 (configuration not stated)	-	-	-	-	3.5
O=C(Nc1nnc(-c2ccc3c(c2)CCCC3)o1)C1CCCCC1	-	-	-	-	-
Cc1cc2oc(=O)cc(CN3CCN(C/C=C/c4ccccc4)CC3)c2cc1O	2.8	.	.	2.3	.
COc1ccc(CN(C)C2CCCCC2)cc1	-	-	-	-	-
CCc1ccc(S(=O)(=O)/N=C2/C=C(Sc3ncn[nH]3)C(=O)c3ccccc32)cc1	3.4	.	.	2.5	.
CC1=[N+]([O-])C(C)(C)C(c2ccc(Br)cc2)=[N+]1[O-]	-	.	.	-	.
FC(F)(F)c1nc(-c2cccs2)ncc1-c1nnnn1-c1ccc(Cl)cc1	-	.	.	-	.
CC1CN(c2ncnc3c2oc2ccccc23)CC(C)O1 (configuration not stated)	-	-	-	-	-
C=C(C)CC1(NC(C)c2ccccc2)CCCCC1 (configuration not stated)	-	.	.	-	.
CC(=O)Oc1ccc2ccccc2c1C(NC(=O)Cc1ccccc1)c1ccc(Cl)cc1 (configuration not stated)	0.9	.	.	0.8	.
O=S(=O)(c1ccc2ccccc2c1)N1CCC(c2nc(-c3ccncc3)no2)CC1	-	-	-	-	-
Cc1ccc(-c2noc(C3CCCN(S(=O)(=O)c4ccc5ccccc5c4)C3)n2)o1 (configuration not stated)	-	-	-	-	-
CCOC(=O)C1CCN(c2ncnc3c2[nH]c2cccc(OC)c23)CC1	-	-	-	-	22.9
CCOC(=O)c1c(NC(=O)c2ccc(Cl)s2)sc(C)c1C	.	-	-	.	33
COC(=O)c1ccc2nc(C)c(C)nc2c1	-	.	.	-	.
N#CC1(C#N)COC23CCCCC2C1(C#N)C(=N)O3 (configuration not stated)	-	-	-	-	8.2
COc1ccc(NC(=O)CCNS(=O)(=O)c2ccc3c(c2)c(=O)n(C)c(=O)n3C)c(OC)c1	-	-	-	-	-
COC(=O)c1sc2ccccc2c1NC(=O)c1ccc(S(=O)(=O)N2CC(C)CC(C)C2)cc1 (configuration not stated)	-	.	.	-	.
NC(=O)c1c(NC(=O)CSc2nnc(Cc3ccccc3)n2Cc2ccco2)sc2c1CCC2	-	-	-	-	5.6
C=CCc1cccc([C@@H]2[C@@H](C)CC[C@H]3C(=O)N4[C@@H](c5cc(OC)c(OC)c(OC)c5)c5[nH]c6ccccc6c5C[C@H]4C(=O)N23)c1	-	.	.	-	.
CCCCCCOC(=O)C(C#N)c1nc2ccccc2nc1N1CCN(C)CC1 (configuration not stated)	-	5.8	-	-	3.6

Source: PubChem BioAssay (SRMLSC)
